Converted amounts (≈) assume the structure as drawn.
What was measured:
Trypanosoma cruzi = experiment: Antitrypanosomal activity against intracellular Trypanosoma cruzi infected in human U2OS cells assessed as parasite growth inhibition incubated for 72 hrs by confocal microscopy; assay type: functional, organism-based
[1] = Intrinsic clearance in mouse liver microsomes at 1 uM incubated for 15 to 30 mins by LC/MS/MS analysis; assay type: ADME, Microsome; conditions: time 15-30 min
[2] = Intrinsic clearance in human liver microsomes at 1 uM incubated for 15 to 30 mins by LC/MS/MS analysis; assay type: ADME, Microsome; conditions: time 15-30 min
[3] = Kinetic solubility of compound in aqueous buffer at pH 6.8 incubated for 16 to 24 hrs by HPLC analysis; assay type: physicochemical; conditions: time 16-24 hrs, read-out: Kinetic_solubility
[4] = Permeability of compound incubated for 3 hrs by PAMPA assay; assay type: ADME; conditions: read-out: permeability
[5] = Selectivity index, ratio of IC50 for human U2OS cells to IC50 for intracellular Trypanosoma cruzi infected in human U2OS cells; assay type: toxicity, cell-based; conditions: for selectivity ratio: U2OS cells, read-out: Selectivity Index
How it was run: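 Host U2OS cell counts and intracellular parasite infection ratio were read from the same 72 h DRAQ5-stained confocal imaging assay. CC50 and EC50 came from 4-parameter logistic fits, and the selectivity index is their ratio.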

[6] = Selectivity index, ratio of IC50 for human THP-1 cells to IC50 for Leishmania donovani infected in human THP-1 cells; assay type: toxicity, cell-based; conditions: read-out: Selectivity Index

Compound	IC50 (Trypanosoma cruzi; Trypanosoma cruzi, U2OS, 72 h) [nM]	selectivity ratio [5]	other results
c1ccc(N2CCN(c3nc(-c4ccccn4)nc4ccccc34)CC2)cc1	430		intrinsic clearance (CLint) [1]: > 500 µL/min/mg; CLint [2]: 95 µL/min/mg; solubility kinetic [3]: 15 µg/mL (≈ 40.8 µM); Papp at 3 h [4]: 29.1 ×10⁻⁶ cm/s
c1ccc(-c2nc(N3CCN(c4ccccn4)CC3)c3ccccc3n2)nc1	3300	6.4	
Cc1cccc(CNc2nc(-c3ccccn3)nc3ccccc23)n1	2400	21	
c1ccc(-c2nc(N3CCc4ccccc4C3)c3ccccc3n2)nc1	720	6.6	intrinsic clearance (CLint) [1]: 464 µL/min/mg; CLint [2]: 150 µL/min/mg; solubility kinetic [3]: 10 µg/mL (≈ 29.5 µM); Papp at 3 h [4]: 40.8 ×10⁻⁶ cm/s
c1ccc(-c2nc(N3CCCC(c4ccccn4)C3)c3ccccc3n2)nc1 (centres undefined)	1300	7.3	
CC1CCCN(c2nc(-c3ccccn3)nc3ccccc23)C1 (centres undefined)	430	19	intrinsic clearance (CLint) [1]: 452 µL/min/mg; CLint [2]: 188 µL/min/mg; solubility kinetic [3]: 69 µg/mL (≈ 227 µM); Papp at 3 h [4]: 36.4 ×10⁻⁶ cm/s
Cc1ccc(Nc2nc(-c3ccccn3)nc3ccccc23)cn1	31000	1.6	
c1ccc(-c2nc(N3CCc4cccnc4C3)c3ccccc3n2)nc1	7400	4.9	
c1ccc(-c2nc(N3CCn4ccnc4C3)c3ccccc3n2)nc1	27000	1.9	
c1ccc(CNc2nc(-c3ccccn3)nc3ccccc23)nc1	4400	11	
CCn1ncc2nc(-c3ccccn3)nc(N3CCC(c4ccccn4)C3)c21 (centres undefined)	1200	2.7	
c1ccc(-c2nc(NCc3cccnc3)c3ccccc3n2)nc1	6300	8	
c1ccc(-c2nc(NCc3nccs3)c3ccccc3n2)nc1	2700	19	
CCC(C)Nc1nc(-c2ccccn2)nc2ccccc12 (centres undefined)	2100		
CC1CCN(c2nc(-c3ccccn3)nc3ccccc23)CC1	410		intrinsic clearance (CLint) [1]: > 500 µL/min/mg; CLint [2]: 112 µL/min/mg; solubility kinetic [3]: 59 µg/mL (≈ 194 µM); Papp at 3 h [4]: 44.1 ×10⁻⁶ cm/s
c1ccc(CCNc2nc(-c3ccccn3)nc3ccccc23)nc1	3400	14	

Compound	IC50 (Trypanosoma cruzi; Trypanosoma cruzi, U2OS, 72 h) [nM]	selectivity ratio [5]	other results
c1ccc(-c2nc(N3CCc4nc[nH]c4C3)c3ccccc3n2)nc1	21000	2.3	
Cc1cccc(N2CCN(c3nc(-c4ccccn4)nc4ccccc34)CC2)n1	1900	7	
Cc1nc(-c2ccccn2)nc(NCc2ccccc2)c1Cl	> 50000		selectivity ratio [6]: > 2.5
Cc1ccc(Nc2nc(-c3ccccn3)nc3ccccc23)nc1	100	< 1	
N#CC1CCN(c2nc(-c3ccccn3)nc3ccccc23)C1 (centres undefined)	7000	7.2	
Cn1ncc2nc(-c3ccccn3)nc(N3CCC(c4ccccn4)C3)c21 (centres undefined)	1800	2.9	solubility kinetic [3]: 99 µg/mL (≈ 277 µM); Papp at 3 h [4]: 17.1 ×10⁻⁶ cm/s
Fc1cccc(Nc2nc(-c3ccccn3)nc3ccccc23)c1	510	20	
c1ccc(-c2nc(N3CCC(c4ccccn4)C3)c3ccccc3n2)nc1 (stereo in doubt; 85-tR1)			IC50 (Trypanosoma cruzi; u2os): 1100 nM; Selectivity Index [5]: 4.2
c1ccc(-c2nc(Nc3ccc4[nH]ncc4c3)c3ccccc3n2)nc1	6200	3.5	
CCn1ccc2nc(-c3ccccn3)nc(N3CCC(c4ccccn4)C3)c21 (centres undefined)	180	28	
CCn1cc2c(N3CCC(c4ccccn4)C3)nc(-c3ccccn3)nc2n1 (centres undefined)	1500	2.3	
c1ccc(-c2nc(N3CCCC3c3ccccn3)c3ccccc3n2)nc1 (centres undefined)	1800	25	
CCn1ncc2c(N3CCC(c4ccccn4)C3)nc(-c3ccccn3)nc21 (centres undefined)	18000	2.8	
O=S(=O)(c1cccs1)N1CCc2nc(-c3ccccn3)nc(N3CCCCCC3)c2C1	860	> 58	
OC1(c2ccccc2)CCN(c2nc(-c3ccccn3)nc3ccccc23)C1 (centres undefined)	35000	2.8	
N#CC1CCCN(c2nc(-c3ccccn3)nc3ccccc23)C1 (centres undefined)	18000	2.7	

Reference: ChEMBL document CHEMBL5316304, “Collaborative Virtual Screening Identifies a 2-Aryl-4-aminoquinazoline Series with Efficacy in an In Vivo Model of Trypanosoma cruzi Infection” (J Med Chem, 2023)
